Measurements published in ChEMBL document CHEMBL1135786, “Anti-AIDS agents 49. Synthesis, anti-HIV, and anti-fusion activities of IC9564 analogues based on betulinic acid” (J Med Chem, 2002).

Tests used:
Assay type in all cases: functional, organism-based
[1] = tested on: Human immunodeficiency virus 1; experiment: Anti HIV-1 activity against the virus NL4-3 using MAGI assay; conditions: Human immunodeficiency virus 1, MAGI
Summary of the method: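 HeLa-CD4/CCR5/β-gal indicator cells seeded at 10 000/well, grown 1 day in DMEM with G418 (500 µg/mL) and hygromycin (250 µg/mL). Infected with virus dilutions in presence of graded compound concentrations, 2 days at 37 °C. Fixed (1% formaldehyde, 0.2% glutaraldehyde), X-gal stained (0.4 mg/mL). Blue (Tat-expressing) cells counted; EC50 = concentration halving infected-cell number.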

[2] = tested on: Human immunodeficiency virus 1; experiment: Anti HIV-1 activity against the virus NL4-3 using fusion assay
Summary of the method: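 COS cells (10⁶) electroporated (950 µF, […]) with 2 µg vector expressing HIV-1 NL4-3 envelope, cultured 1 day. Then 10⁴ transfected cells mixed with 7 × 10⁴ MOLT-4 cells. Graded compound concentrations added, 24 h at 37 °C. Multinucleated syncytia counted microscopically over entire well; EC50 from syncytium inhibition.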

[3] = tested on: Human immunodeficiency virus 1; experiment: Anti HIV-1 activity against infected H9 lymphocyte cells; conditions: Human immunodeficiency virus 1, H9
Summary of the method: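 HIV-1 acutely infected H9 lymphocytes cultured with the test agent; EC50 (µM) reported.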

Row | SMILES | EC50 [1] [µM] | EC50 [2] [µM] | EC50 [3] [µM]
1 | C=C(C)[C@@H]1CC[C@]2(C(=O)NCCCCCCCC(=O)OC)CC[C@]3(C)[C@H](CC[C@@H]4[C@@]5(C)CC[C@H](OC(C)=O)C(C)(C)[C@@H]5CC[C@]43C)[C@@H]12 | 29.1 | > 31 | 
2 | C=C(C)[C@@H]1CC[C@]2(C(=O)NCCCCCCCC(=O)N[C@@H](CC(C)C)[C@H](O)CC(=O)O)CC[C@]3(C)[C@H](CC[C@@H]4[C@@]5(C)CC[C@H](O)C(C)(C)[C@@H]5CC[C@]43C)[C@@H]12 | 0.4 | 0.66 | 
3 | C=C(C)[C@@H]1CC[C@]2(C(=O)NCCCCCCCCCCC(=O)N[C@@H](CC(C)C)C(=O)O)CC[C@]3(C)[C@H](CC[C@@H]4[C@@]5(C)CC[C@H](O)C(C)(C)[C@@H]5CC[C@]43C)[C@@H]12 | 0.46 | 0.33 | 
4 | CC(=O)O[C@H]1CC[C@]2(C)[C@H]3CC[C@@H]4[C@H]5[C@H](C(C)C)CC[C@]5(C(=O)NCCCCCCCC(=O)N[C@@H](CC(C)C)[C@H](O)CC(=O)OCc5ccccc5)CC[C@@]4(C)[C@]3(C)CC[C@H]2C1(C)C | > 28 | > 22 | 
5 | C=C(C)[C@@H]1CC[C@]2(C(=O)NCCCCCCCCCCC(=O)O)CC[C@]3(C)[C@H](CC[C@@H]4[C@@]5(C)CC[C@H](O)C(C)(C)[C@@H]5CC[C@]43C)[C@@H]12 | 0.7 | 0.31 | 
6 | C=C(C)[C@@H]1CC[C@]2(C(=O)N[C@@H](CC(C)C)C(=O)O)CC[C@]3(C)[C@H](CC[C@@H]4[C@@]5(C)CC[C@H](O)C(C)(C)[C@@H]5CC[C@]43C)[C@@H]12 |  | 5.48 | 3.22
7 | C=C(C)[C@@H]1CC[C@]2(C(=O)NCCC(=O)O)CC[C@]3(C)[C@H](CC[C@@H]4[C@@]5(C)CC[C@H](O)C(C)(C)[C@@H]5CC[C@]43C)[C@@H]12 | > 47 | > 38 | 
8 | C=C(C)[C@@H]1CC[C@]2(C(=O)NCCC(=O)OC)CC[C@]3(C)[C@H](CC[C@@H]4[C@@]5(C)CC[C@H](OC(C)=O)C(C)(C)[C@@H]5CC[C@]43C)[C@@H]12 | 26.7 | 21.4 | 
9 | C=C(C)[C@@H]1CC[C@]2(C(=O)NCCCCCCCCCCC(=O)N[C@@H](CC(C)C)C(=O)OC)CC[C@]3(C)[C@H](CC[C@@H]4[C@@]5(C)CC[C@H](O)C(C)(C)[C@@H]5CC[C@]43C)[C@@H]12 | > 32 | > 26 | 
10 | C=C(C)[C@@H]1CC[C@]2(C(=O)NCCC(=O)N[C@@H](CC(C)C)C(=O)OC)CC[C@]3(C)[C@H](CC[C@@H]4[C@@]5(C)CC[C@H](O)C(C)(C)[C@@H]5CC[C@]43C)[C@@H]12 | > 38 | 7.63 | 
11 | C=C(C)[C@@H]1CC[C@]2(C(=O)NCCCCCCCCCCC(=O)OC)CC[C@]3(C)[C@H](CC[C@@H]4[C@@]5(C)CC[C@H](OC(C)=O)C(C)(C)[C@@H]5CC[C@]43C)[C@@H]12 | 10.2 | > 29 | 
12 | C=C(C)[C@@H]1CC[C@]2(C(=O)NCCC(=O)N[C@@H](CC(C)C)C(=O)O)CC[C@]3(C)[C@H](CC[C@@H]4[C@@]5(C)CC[C@H](O)C(C)(C)[C@@H]5CC[C@]43C)[C@@H]12 | > 39 | > 31 | 
13 | C=C(C)[C@@H]1CC[C@]2(C(=O)NCCCCCCCC(=O)N[C@@H](CC(C)C)C(=O)O)CC[C@]3(C)[C@H](CC[C@@H]4[C@@]5(C)CC[C@H](O)C(C)(C)[C@@H]5CC[C@]43C)[C@@H]12 | 1.38 | 1.1 | 
14 | C=C(C)[C@@H]1CC[C@]2(C(=O)NCCCCCCCC(=O)N[C@@H](CC(C)C)C(=O)OC)CC[C@]3(C)[C@H](CC[C@@H]4[C@@]5(C)CC[C@H](O)C(C)(C)[C@@H]5CC[C@]43C)[C@@H]12 | 0.52 | 0.86 | 
15 | C=C(C)[C@@H]1CC[C@]2(C(=O)N[C@@H](CC(C)C)C(=O)OC)CC[C@]3(C)[C@H](CC[C@@H]4[C@@]5(C)CC[C@H](OC(C)=O)C(C)(C)[C@@H]5CC[C@]43C)[C@@H]12 | > 40 | > 32 | 
16 | CC(C)C[C@H](NC(=O)CCCCCCCNC(=O)[C@]12CC[C@@H](C(C)C)[C@@H]1[C@H]1CC[C@@H]3[C@@]4(C)CC[C@H](O)C(C)(C)[C@@H]4CC[C@@]3(C)[C@]1(C)CC2)[C@H](O)CC(=O)O | 0.33 | 0.4 | 
17 | Cc1cn([C@H]2C[C@H](N=[N+]=[N-])[C@@H](CO)O2)c(=O)[nH]c1=O [ZIDOVUDINE] | 0.075 | > 75 | 
